# DDE Tn7 FP inh: inhibitors of Tn7 peptide binding to fibrin DD(E), primary screen, biochemical, fluorescence polarization, human fibrin, Tn7 probe. Fibrinogen beta chain (Homo sapiens), P02675. FP displacement of FITC-Tn7 peptide from fibrin DD(E); 0% = median of compound wells per plate. inhibition, % at 8.3 µM. hit rate 0.13% among 370,000;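 active = inhibition above the mean of compounds falling within the control limits plus 3 SD of them, cut at about 14% in these data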;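 note: 0% = plate median of compound wells and 100% = 10 µM Aha-Tn7 peptide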
#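 Assay system: human fibrin DD(E). Input: DD(E) 2 µM final. Medium: Tris buffer with calcium and detergent, pH 7.8. Compound dosing: single point at 8.3 µM. Timing: 10 min plus 3 h, room temperature. Technique: fluorescence polarization of the labelled Tn7 tracer. Read-out: percent inhibition. Replicates: singlicate testing.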
# PLCg1 inh: PLC-gamma1 enzyme inhibitors, primary screen, biochemical, fluorescence, purified enzyme; fluorogenic substrate; hit rate 0.84% among 370,000; inhibition, % at 12.2 µM; AID 720700, 2013; in the data active = inhibition above about 9.5%
# PLC-beta3 inh: human PLC-beta3 inhibitors, primary screen, biochemical, fluorescence | 1-phosphatidylinositol 4,5-bisphosphate phosphodiesterase beta-3 (Homo sapiens), Q01970 | Purified PLC-beta3, fluorogenic substrate | inhibition, % at 12.2 µM | hit rate 0.18% among 370,000 | AID 720704, 2013; in the data active = inhibition above about 11%;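 note: 0% = median of compound wells on plate and 100% = full blocker control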
# DDE Tn6 FP inh: inhibitors of Tn6 peptide binding to fibrin DD(E), primary screen, biochemical, fluorescence polarization, human fibrin, Tn6 probe | Fibrinogen beta chain (Homo sapiens), P02675 | Fibrin DD(E) TRITC-Tn6 fluorescence polarization displacement | inhibition, % at 8.3 µM | hit rate 0.21% among 370,000;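 active = inhibition above a per-campaign cutoff: mean of compounds within control limits plus 3 SD, cut at about 15% in these data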;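 note: 0% = median of all compound wells on the plate and 100% = blocking peptide control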
# DNA FID counter: compounds displacing fluorescent DNA intercalator, primary screen, artefact control for HCV NS3 helicase inhibitor project, biochemical, FID fluorescence. DNA fluorescent intercalator displacement. AID 1845, 2009. inhibition, % at 7.9 µM. hit rate 0.17% among 290,000; in the data active = inhibition above about 37%;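 note: 0% = vehicle and 100% = reference compound; higher means more ethidium bromide displaced from hairpin DNA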
# DDE Tn6 FP ctr: DD(E)-Tn6 binding inhibition, counter-screen | hit rate 2% among 680 | inhibition, % at 8.3 µM | AID 720621 | shares compounds with DDE Tn6 FP inh | Fibrin DD(E), TRITC-Tn6 fluorescence polarization displacement; 0% = median of compound wells, not DMSO;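 active = inhibition above the mean of test compounds lying between the control limits plus 3 SD of those, cut at about 14% in these data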;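 note: 0% = median of compound wells and 100% = wells with Aha-Tn7 blocking peptide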
# Tn6 DDE conf: inhibitors of Tn6 peptide binding to fibrin DD(E), confirmation, biochemical, fluorescence polarization, human fibrin, Tn6 probe; shares compounds with DDE Tn6 FP inh; FP displacement of TRITC-Tn6 peptide from DD(E); 0% = per-plate median of test wells; inhibition, % at 8.3 µM; hit rate 10% among 680; AID 720631, 2013;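 active = inhibition above the mean of compounds lying within the control limits plus 3 SD, cut at about 16% in these data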;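 note: 100% = high control wells holding a competing inhibitor peptide at 10 µM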
# * marks the source's active call; other numbers are inactive results; i = inactive; nt = not tested or not shown. This is a sample that favours compounds with a hit; in the whole collection about 1.4% have one here.
SMILES,DDE Tn7 FP inh,PLCg1 inh,PLC-beta3 inh,DDE Tn6 FP inh,DNA FID counter,DDE Tn6 FP ctr,Tn6 DDE conf
CN(C)c1cccc(O)c1,-4,-9,-14,34*,nt,0,3
CCOc1ccccc1-n1nnnc1SCC(=O)Nc1cc(C)on1,3,-2,2,-2,-17,nt,nt
CN(CC(=O)Nc1ccccc1Cl)C(=O)COC(=O)c1ccc(=O)n(Cc2ccccc2)n1,3,3,-5,3,nt,nt,nt
COc1ccccc1C(=O)NC(=O)COC(=O)c1ccc(NC(=O)CC#N)cc1,2,-4,-10,18*,nt,3,-1
Cc1ccc2c(C)c(C(=O)Nc3ccc(S(N)(=O)=O)cc3)oc2c1C,5,-77,-88,26*,5,4,-94
COc1ccccc1CCC(=O)Nc1ncc(C)s1,3,0,-2,15*,-4,-1,-5
c1ccc(N(c2ccccc2)c2nc(-n3ccnc3)nc(-n3ccnc3)n2)cc1,1,0,-1,-6,-13,nt,nt
C#CCOCCOCCOCCNc1nc(N2CCN(C(=O)[C@H](CCCCN)n3cc(C(N)CC(C)C)nn3)CC2)nc(N2CCN(C(=O)[C@H](CCC(=O)O)n3cc(C(N)[C@H](C)CC)nn3)CC2)n1 (some centres not stated),nt,nt,nt,nt,30,nt,nt
CN(C(=O)COc1ccccc1)c1ccc([N+](=O)[O-])cc1,4,5,4,3,nt,nt,nt
Cc1ccc(CNC(=O)Cc2ccc(NC3=NC4CS(=O)(=O)CC4S3)cc2)cc1 (configuration not stated),2,3,-1,3,-2,nt,nt
CCOC(=O)C1CCN(c2ccc(Cl)nn2)CC1,-1,-2,-6,8,-2,nt,nt
Cc1cccc(C(=O)Oc2coc(CSc3nnc(NC(=O)C4CC4)s3)cc2=O)c1,-4,1,6,0,-6,nt,nt
CCc1n[nH]c(=S)n1/N=C/c1cccc2ccccc12,-5,6,-8,-1,-18,nt,nt
COc1cccc2cc(-c3n[nH]c(=S)n3C)oc12,3,-147,-210,18*,-8,0,-18
COC(=O)C1=CN(Cc2ccc(OC)c(OC)c2)C=C(C(=O)OC)C1c1cccc(OC)c1OC,-2,i,i,2,-44,nt,nt
O=C(Cc1ncn[nH]1)NCCc1ccccc1,-3,2,5,7,-3,nt,nt
C#CCOCCOCCOCCNc1nc(N2CCN(C(=O)C([C@@H](C)CC)n3cc(C(N)CC(C)C)nn3)CC2)nc(N2CCN(C(=O)[C@H](CCC(=O)O)n3cc(C(N)Cc4ccc(O)cc4)nn3)CC2)n1 (some centres not stated),nt,nt,nt,nt,16,nt,nt
CC1=C(C(=O)N2CCCCCC2)CC(CC(=O)NCCc2ccccn2)C(=O)N1CCC1=CCCCC1 (configuration not stated),4,0,1,6,nt,nt,nt
CC1(OC(=O)c2ccco2)C(=O)C=C2C=C(C3CC3)OC=C2C1=O (configuration not stated),-2,-60,-64,28*,nt,5,18*
Cn1c(N)c(C(=O)COC(=O)CC2CC3CCC2C3)c(=O)n(C)c1=O (configuration not stated),7,1,-4,16*,-6,9,6
Nc1nnc(CC(=O)N/N=C/c2ccc([N+](=O)[O-])cc2)s1,-1,3,-5,0,-2,nt,nt
COc1ccc(OCCNc2cc(N3CCCCC3)ccc2[N+](=O)[O-])cc1,2,1,3,-2,3,nt,nt
OC(C#Cc1ccccc1)(c1ccccc1)c1ccccc1,6,0,-2,4,nt,nt,nt
O=C(CCC(=O)c1ccc(Cl)cc1)OCC(=O)c1ccccc1,-8,-1,-2,0,-17,nt,nt
CC(C)c1ccc(N2C(=O)/C(=C/N(C)C)SC2=S)cc1,5,-60,-82,43*,-4,-7,4
CN(C(=O)c1ccccc1Cl)c1ccccc1,-5,2,1,15*,-4,-1,-2
